Data on 7 compounds can be found in ChEMBL document CHEMBL1275375, “Properties and synthesis of 2-{2-fluoro (or bromo)-4-[(2-oxocyclopentyl)methyl]phenyl}propanoic acid: nonsteroidal anti-inflammatory drugs with low membrane permeabilizing and gastric lesion-producing activities” (J Med Chem, 2010).

In series [1] the target is Prostaglandin G/H synthase 1 (Homo sapiens, UniProt P23219). Put plainly: Inhibition of COX1 in human whole blood assessed as TXB2 biosynthesis after 24 hrs by EIA. Format: tissue-based. An outline of the steps:
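IC50 taken from a four-parameter logistic fit of dose-response curves. Ratio is COX-1 IC50 / COX-2 IC50. Mean ± SEM, n = 3.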

The target of series [2] is T1, Prostaglandin G/H synthase 2 (Homo sapiens, UniProt P35354).
T1 sequence (P35354 whole entry): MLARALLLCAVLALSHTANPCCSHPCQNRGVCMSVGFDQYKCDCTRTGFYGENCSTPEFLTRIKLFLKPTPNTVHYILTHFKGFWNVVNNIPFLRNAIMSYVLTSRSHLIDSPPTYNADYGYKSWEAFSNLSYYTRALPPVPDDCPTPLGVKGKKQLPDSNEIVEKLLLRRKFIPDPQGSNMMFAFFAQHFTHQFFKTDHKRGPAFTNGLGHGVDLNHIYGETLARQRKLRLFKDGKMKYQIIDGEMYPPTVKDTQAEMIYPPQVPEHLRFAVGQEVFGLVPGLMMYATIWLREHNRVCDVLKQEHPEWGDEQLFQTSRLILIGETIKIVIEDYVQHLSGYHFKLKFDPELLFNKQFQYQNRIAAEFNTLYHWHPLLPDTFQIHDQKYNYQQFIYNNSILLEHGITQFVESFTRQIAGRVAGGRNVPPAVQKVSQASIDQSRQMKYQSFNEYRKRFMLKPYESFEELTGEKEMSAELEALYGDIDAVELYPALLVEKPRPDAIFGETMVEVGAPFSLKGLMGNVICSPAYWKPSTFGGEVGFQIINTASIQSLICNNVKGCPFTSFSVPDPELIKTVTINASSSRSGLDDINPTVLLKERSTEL
Put plainly: Inhibition of COX2 in human whole blood assessed as PGE2 biosynthesis after 24 hrs by EIA. Format: tissue-based.

The species entered for another series is Homo sapiens. Put plainly: Selectivity ratio of IC50 for human COX1-derived TXB2 biosynthesis to IC50 for human COX2-derived PGE2 biosynthesis. An outline of the steps:
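Human whole blood assay of COX-1- and COX-2-derived PG biosynthesis. IC50 taken from a four-parameter logistic fit of dose-response curves. Ratio is COX-1 IC50 / COX-2 IC50. Mean ± SEM, n = 3.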

The subject of series [3] is Rattus norvegicus. Put plainly: Toxicity in Wistar rat assessed as gastric lesion at 52 to 65 mg/kg, po. Also on record: dose 52-65 mg/kg, route oral. The following applies: in vivo. Format: organism-based, Stomach. In outline:
(§1)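 Rats dosed orally (low or high dose); stomachs removed 8 h after dosing and scored for hemorrhagic damage to give a lesion index. Mean ± SEM, n = 3.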

Series [4] deals with Rattus norvegicus. Put plainly: Antiinflammatory activity against Wistar rat assessed as decrease in gastric level of PGE2 at 52 to 65 mg/kg, po. Format: functional, organism-based. The following applies: Stomach. An outline of the steps: (§2)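 Rats dosed orally (low or high dose); stomachs removed 8 h later and gastric PGE₂ level measured by EIA. Mean ± SEM, n = 3, compared with vehicle.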

Series [5] concerns Rattus norvegicus. Put plainly: Antiinflammatory activity in rat assessed as inhibition of carrageenan-induced paw edema at 13 mg/kg, po administered 1 hr before carrageenan challenge measured after 3 to 6 hrs. Format: functional, organism-based. Set-up: dose 13 mg/kg. In outline:
(§3)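 Oral dosing of rats 1 h before intradermal injection of 1% carrageenan into the left hindpaw. Paw edema measured 3 h and 6 h after carrageenan. Mean ± SEM, n = 3-4, compared with vehicle.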
For orientation: The carrageenan paw model is a standard test of acute inflammation.

Series [6] is described as follows: Membrane permeabilization activity in calcein-loaded liposome assessed as calcein release at […] by fluorescence assay. The series is classed as physicochemical. To be noted: artificial membrane. An outline of the steps: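 Calcein-loaded liposomes exposed to compound; release of self-quenched calcein into the medium read as a rise in fluorescence. Triton X-100 (10 μM) defined 100% permeabilization. Mean ± SEM, n = 3.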

Series [7] deals with Rattus norvegicus. Put plainly: Toxicity in Wistar rat assessed as gastric lesion at 43 to 53 mg/kg, po. Also on record: dose 43-53 mg/kg, route oral. Format: organism-based, Stomach. To be noted: in vivo. An outline of the steps:
as §1

Series [8] relates to Rattus norvegicus. Put plainly: Antiinflammatory activity against Wistar rat assessed as decrease in gastric level of PGE2 at 43 to 53 mg/kg, po. Format: functional, organism-based. The following applies: Stomach. In outline:
as §2

Series [9] concerns Rattus norvegicus. Put plainly: Antiinflammatory activity in rat assessed as inhibition of carrageenan-induced paw edema at 11 mg/kg, po administered 1 hr before carrageenan challenge measured after 3 to 6 hrs. The series is classed as functional, organism-based. Set-up: dose 11 mg/kg. In outline:
as §3

Series [10] relates to Rattus norvegicus. Put plainly: Toxicity in Wistar rat assessed as gastric lesion at 40 to 50 mg/kg, po. Format: organism-based, Stomach. Also on record: dose 40-50 mg/kg, route oral. To be noted: in vivo. In outline:
as §1

Series [11] has as its system Rattus norvegicus. Put plainly: Antiinflammatory activity against Wistar rat assessed as decrease in gastric level of PGE2 at 40 to 50 mg/kg, po. The series is classed as functional, organism-based. To be noted: Stomach. An outline of the steps: as §2
Series [12] deals with Rattus norvegicus. Put plainly: Antiinflammatory activity in rat assessed as inhibition of carrageenan-induced paw edema at 10 mg/kg, po administered 1 hr before carrageenan challenge measured after 3 to 6 hrs. The series is classed as functional, organism-based. Set-up: dose 10 mg/kg. An outline of the steps:
as §3

As usually defined, the IC50 is the concentration that gives 50% inhibition.

Active and inactive are the calls of the source. No cut-off for these calls is given here.

Sequence of Prostaglandin G/H synthase 1 (P23219 whole entry): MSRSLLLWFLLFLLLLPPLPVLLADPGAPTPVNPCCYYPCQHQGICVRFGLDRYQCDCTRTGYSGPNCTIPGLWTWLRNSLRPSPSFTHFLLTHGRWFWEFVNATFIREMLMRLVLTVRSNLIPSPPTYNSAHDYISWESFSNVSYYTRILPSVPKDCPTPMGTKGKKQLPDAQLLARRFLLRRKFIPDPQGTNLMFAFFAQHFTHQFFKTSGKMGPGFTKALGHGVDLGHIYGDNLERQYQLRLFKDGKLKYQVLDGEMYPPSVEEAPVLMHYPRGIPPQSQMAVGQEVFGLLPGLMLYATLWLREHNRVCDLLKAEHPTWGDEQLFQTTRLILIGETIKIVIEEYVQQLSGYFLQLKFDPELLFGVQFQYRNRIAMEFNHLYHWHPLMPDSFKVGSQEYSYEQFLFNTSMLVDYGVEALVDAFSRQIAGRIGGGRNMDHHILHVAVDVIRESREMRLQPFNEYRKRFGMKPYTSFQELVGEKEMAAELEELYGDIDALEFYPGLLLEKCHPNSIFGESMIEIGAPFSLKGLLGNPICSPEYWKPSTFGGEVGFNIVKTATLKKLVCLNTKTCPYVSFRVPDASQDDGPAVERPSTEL

For the compound `CC(C(=O)O)c1ccc(C[C@@H]2CCC[C@@H]2O)cc1F` (relative stereo), the IC50 in series [1] stood at 7.7 µM; in series [2], 48 µM. Further, the Ratio IC50 in the series filed under Homo sapiens was 0.2.
In the same order, the values of `CC(C(=O)O)c1ccc(C[C@@H]2CCC[C@@H]2O)cc1Br` (relative stereo) are 7.2 µM, 34 µM and 0.2.
For `CC(C(=O)O)c1ccc(C[C@H]2CCC[C@@H]2O)cc1F` (relative stereo), in that order: 0.6 µM, 3.1 µM and 0.4.
In the same order, the values of `CC(C(=O)O)c1ccc(C[C@H]2CCC[C@@H]2O)cc1Br` (relative stereo) are 2.2 µM, 8.5 µM and 0.3.
For the compound `CC(C(=O)[O-])c1ccc(CC2CCCC2=O)cc1Br.[Na+]` (stereo not drawn) [BROMOLOXOPROFEN], the IC50 in [1] worked out at 30.3 µM; in series [2], 65.3 µM. In addition, the Ratio IC50 in the series filed under Homo sapiens was 0.5. Also, the Activity result with Rattus norvegicus [3] is given as “Toxic”; in series [6] it was “Not Active”. Moreover, the result with Rattus norvegicus [4] and in the series on Rattus norvegicus [5] was Active.
As for `CC(C(=O)[O-])c1ccc(CC2CCCC2=O)cc1F.[Na+]` (stereo not drawn) [FLUORO LOXOPROFEN], the IC50 in [1] worked out at 24.2 µM; in series [2], 14.3 µM. In the series filed under Homo sapiens, the Ratio IC50 is 2.5. Also, the Activity result in the series on Rattus norvegicus [7] is reported as “Toxic”; in series [6] it was “Not Active”. For the same compound, the result with Rattus norvegicus [8] and in the series on Rattus norvegicus [9] was Active.
With `CC(C(=O)[O-])c1ccc(CC2CCCC2=O)cc1.[Na+]` (stereo not drawn) [LOXOPROFEN SODIUM], the IC50 in [1] worked out at 23.5 µM; in [2], 10.1 µM. Further, in the series filed under Homo sapiens, the Ratio IC50 is 2.5. In addition, the Activity result in the series on Rattus norvegicus [10] was “Toxic”; in series [6] it was “Active”. For the same compound, the result in the series with Rattus norvegicus [11] and with Rattus norvegicus [12] was Active.
